This is a sample that favours compounds with a hit; in the whole collection about 2% have one here.
CAL PDZ FP-1: human CAL PDZ-peptide interaction inhibition | Q9HD26 | purified CAL PDZ, TMR-peptide fluorescence polarization, 1 h | inhibition, % at 20 µM | actives 0.02% (n = 330,000);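 active = highest replicate inhibition of at least 40%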
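System: tagged CAL PDZ domain. Schedule: 1 h room-temperature incubation prior to read. Signal: fluorescence polarization (mP). Measure: percent inhibition from loss of millipolarization.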
S100A4 MyoIIA: S100A4-myosin IIA interaction inhibition; inhibition, % at 10.7 µM; AID 652163; P26447; S100A4/TAMRA-MyoIIA peptide fluorescence polarization; actives 0.14% (n = 360,000);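 active = mean inhibition of at least 70% across replicates, with every replicate also reaching that level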
Target sequence (P26447 whole entry, looked up): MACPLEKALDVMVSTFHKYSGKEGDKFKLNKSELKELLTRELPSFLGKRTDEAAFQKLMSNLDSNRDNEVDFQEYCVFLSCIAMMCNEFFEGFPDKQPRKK
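System – human S100A4 monomer protein, biochemical binding assay · Buffer or medium – Calcium-containing HEPES buffer, pH 7.2 · Timing – 5 min between mix addition and reading · Also added – TAMRA-labelled myosin IIA heavy-chain peptide probe, 5 nM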
CDK5 inh: blocks human CDK5/p35 kinase activity | Recombinant CDK5/p35, ADP-Glo luminescence, 60 min | inhibition, % at 10 µM | actives 0.01% (n = 330,000) | AID 488839;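 active = highest replicate inhibition of at least 50% and at least 75% of replicates reaching 50%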
Statin myotox sup: suppression of simvastatin myotoxicity; AID 602340; C2C12 myotubes + simvastatin, ATP luminescence, 48 h; scaled: DMSO 0, geranylgeraniol control 100; actives 0.78% (n = 330,000); rescue of ATP level, % at 7.49 µM;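 active = mean ATP rescue above about 67%, or every replicate alone reaching that limit, limit read from the data, passing the limit was not always enough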;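 note: myotubes were challenged with 10 µM simvastatin during compound exposure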
dFosB act: enhances mouse delta FosB homodimer DNA binding | P13346 | purified delta FosB, TAMRA-CDK5 oligo fluorescence polarization; percent of positive-control signal above neutral wells | activation, % at 25 µM | actives 0.99% (n = 340,000) | AID 493131;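 active = mean activation above about 17%, with every replicate also reaching it, limit read from the data, passing the limit was not always enough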
Target sequence (P13346 whole entry, looked up): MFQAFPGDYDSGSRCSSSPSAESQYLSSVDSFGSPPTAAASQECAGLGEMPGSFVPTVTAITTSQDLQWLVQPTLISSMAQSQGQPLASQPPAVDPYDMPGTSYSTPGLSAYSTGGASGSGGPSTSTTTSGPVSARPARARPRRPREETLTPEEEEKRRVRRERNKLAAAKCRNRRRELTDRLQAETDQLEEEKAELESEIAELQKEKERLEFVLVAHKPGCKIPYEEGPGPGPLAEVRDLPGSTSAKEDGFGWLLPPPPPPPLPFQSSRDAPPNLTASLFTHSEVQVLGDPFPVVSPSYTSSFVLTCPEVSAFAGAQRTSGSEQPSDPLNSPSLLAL
CAL PDZ FP-2: blocks peptide binding to the human CAL PDZ domain. purified CAL PDZ, TMR-peptide fluorescence polarization, 1 h. actives 0.92% (n = 300,000). Q9HD26. inhibition, % at 24.9 µM. AID 602252;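 active = mean inhibition of at least 30% with at least half of replicates also reaching 30%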
Numbers stand for hits.

`CCc1cccc2c(C(=O)COC(=O)c3ccccc3)c[nH]c12` gave CAL PDZ FP-1 inactive, S100A4 MyoIIA inactive, CDK5 inh inactive, dFosB act inactive and CAL PDZ FP-2 inactive.
`Cc1ccc(NC(=O)CCC(=O)c2ccccc2)cc1` gave CAL PDZ FP-1 inactive, S100A4 MyoIIA inactive, CDK5 inh inactive, Statin myotox sup inactive, dFosB act inactive and CAL PDZ FP-2 inactive.
Screening Cc1ccc(-n2nnnc2SCC(=O)N(CC(C)C)c2c(N)n(CC(C)C)c(=O)[nH]c2=O)cc1 returned CAL PDZ FP-1 inactive, S100A4 MyoIIA inactive, CDK5 inh inactive, dFosB act inactive and CAL PDZ FP-2 inactive.
For CCOC(=O)CC1C(=O)NCCN1C(=O)c1ccc(C)cc1 (stereo unspecified) the results were CAL PDZ FP-1 inactive, S100A4 MyoIIA inactive, CDK5 inh inactive, Statin myotox sup inactive, dFosB act inactive and CAL PDZ FP-2 inactive.
`O=C(N/N=C/c1cccnc1)c1cccc(F)c1` gave S100A4 MyoIIA inactive, CDK5 inh inactive, Statin myotox sup inactive, dFosB act inactive and CAL PDZ FP-2 51.6.
For Cc1cccc(NC(=O)C2CCCN(C(=O)Nc3ccc(F)cc3)C2)c1 (stereo unspecified) the results were CAL PDZ FP-1 inactive, S100A4 MyoIIA inactive, CDK5 inh inactive, Statin myotox sup inactive, dFosB act inactive and CAL PDZ FP-2 43.9.
O=C(Nc1ccccc1)N1CCCCN2[C@H](C1)[C@H](c1ccc(Br)cc1)[C@@H]2CO was read as S100A4 MyoIIA inactive and Statin myotox sup 94.6.
`Cc1ccc(CNC(=O)c2ccc(S(=O)(=O)N3CCCCC3)cc2)cc1` gave CAL PDZ FP-1 inactive, S100A4 MyoIIA inactive, CDK5 inh inactive, Statin myotox sup inactive, dFosB act inactive and CAL PDZ FP-2 inactive.
O=S(=O)(c1cccs1)N1CCc2ccccc21 was read as CAL PDZ FP-1 inactive, CDK5 inh inactive, Statin myotox sup inactive, dFosB act 29 and CAL PDZ FP-2 inactive.
CCN(CC)S(=O)(=O)c1ccc(N2CC(C(=O)NCCC3=CCCCC3)CC2=O)cc1 (stereo unspecified) was read as CAL PDZ FP-1 inactive, S100A4 MyoIIA inactive, CDK5 inh inactive, Statin myotox sup inactive, dFosB act inactive and CAL PDZ FP-2 45.
`CCOc1ccc(NC(=O)CN(C)C(=O)c2ccc3[nH]c4c(c3c2)CC(C)CC4)cc1OCC` (stereo unspecified) gave CAL PDZ FP-1 inactive, S100A4 MyoIIA inactive, CDK5 inh inactive, Statin myotox sup inactive, dFosB act inactive and CAL PDZ FP-2 inactive.
`COc1ccc(S(=O)(=O)NCc2cccs2)cc1` gave CAL PDZ FP-1 inactive, CDK5 inh inactive, Statin myotox sup inactive, dFosB act inactive and CAL PDZ FP-2 inactive.
`O=C(Nc1ccccc1)N1CCCCN2[C@H](CO)[C@H](c3ccc(C#Cc4ccccn4)cc3)[C@H]2C1` gave S100A4 MyoIIA 90.7.
`N#Cc1ccccc1NC(=O)COC(=O)COc1ccccc1[N+](=O)[O-]` gave CAL PDZ FP-1 inactive, S100A4 MyoIIA inactive, CDK5 inh inactive, dFosB act inactive and CAL PDZ FP-2 35.
Screening O=C(CSc1nnc(-c2ccccn2)n1Cc1ccccc1)Nc1ccc2c(c1)OCO2 returned S100A4 MyoIIA inactive, CDK5 inh inactive, Statin myotox sup inactive, dFosB act inactive and CAL PDZ FP-2 32.
OCCn1c(SC2CCCCC2)nc2ccccc21 was read as CAL PDZ FP-1 inactive, CDK5 inh inactive, Statin myotox sup inactive, dFosB act inactive and CAL PDZ FP-2 46.9.
`CCOC(=O)c1cnc(SCC(=O)N2CCN(C(=O)c3ccco3)CC2)nc1N` gave CAL PDZ FP-1 inactive, S100A4 MyoIIA inactive, CDK5 inh inactive, Statin myotox sup inactive, dFosB act inactive and CAL PDZ FP-2 inactive.
`Cc1nn2c(COc3ccc(NC(=O)C(C)C)cc3)nnc2c2ccccc12` gave CAL PDZ FP-1 inactive, S100A4 MyoIIA inactive, CDK5 inh inactive, dFosB act inactive and CAL PDZ FP-2 inactive.
Screening Cc1ccc(S(=O)(=O)Nc2ccc3c(c2)CC(=O)N([C@@H](C)CO)C[C@@H](C)[C@@H](CN(C)C(=O)Nc2ccccc2)O3)cc1 returned S100A4 MyoIIA inactive and Statin myotox sup inactive.
For Cc1ccc(C(=O)Nc2cccc(C(=O)N/N=C/c3ccc(F)cc3)c2)cc1 the results were CAL PDZ FP-1 inactive, S100A4 MyoIIA inactive, CDK5 inh inactive, Statin myotox sup inactive, dFosB act inactive and CAL PDZ FP-2 75.4.
O=C(COC(=O)c1cc(NS(=O)(=O)c2cccs2)ccc1O)Nc1cc(Cl)ccc1Cl was read as CAL PDZ FP-1 inactive, S100A4 MyoIIA inactive, CDK5 inh inactive, dFosB act 50.8 and CAL PDZ FP-2 inactive.
`O=C(c1ccc2nccnc2c1)N1CCCC(Nc2ccc(F)c(F)c2)C1` (stereo unspecified) gave CAL PDZ FP-1 inactive, S100A4 MyoIIA inactive, CDK5 inh inactive, dFosB act inactive and CAL PDZ FP-2 51.
Screening C=CCNc1nc(Cl)nc(Nc2ccc([N+](=O)[O-])cc2)n1 returned CAL PDZ FP-1 inactive, S100A4 MyoIIA inactive, CDK5 inh inactive, dFosB act inactive and CAL PDZ FP-2 inactive.
CCN(CC)S(=O)(=O)c1ccc(N/N=C/c2cc(OC)c(OC)cc2OC)nc1 was read as CAL PDZ FP-1 inactive, CDK5 inh inactive, dFosB act inactive and CAL PDZ FP-2 inactive.
`Cc1cc(C(=O)N/N=C/c2ccc(-c3ccc([N+](=O)[O-])cc3Cl)o2)n[nH]1` gave CAL PDZ FP-1 inactive, S100A4 MyoIIA inactive, Statin myotox sup inactive, dFosB act inactive and CAL PDZ FP-2 inactive.
`COc1ccc(N2CCN(C(=O)CN3C(=O)NC4(CCCCCC4)C3=O)CC2)cc1` gave CAL PDZ FP-1 inactive, S100A4 MyoIIA inactive, CDK5 inh inactive, Statin myotox sup inactive, dFosB act inactive and CAL PDZ FP-2 59.
For CCN1CCC(O)(/C=C/c2ccc(C(C)C)cc2)C(C(=O)/C=C/c2ccc(C(C)C)cc2)C1 (stereo unspecified) the results were CAL PDZ FP-1 inactive, S100A4 MyoIIA inactive, CDK5 inh inactive, dFosB act 53.9 and CAL PDZ FP-2 inactive.
For COc1ccccc1CNC(=O)COc1ccccc1C(=O)c1cnn(-c2ccccc2)c1 the results were CAL PDZ FP-1 inactive, S100A4 MyoIIA inactive, CDK5 inh inactive, Statin myotox sup inactive, dFosB act inactive and CAL PDZ FP-2 inactive.
CCC1CCCCN1CCCNC(=O)c1c(O)nc2ccccn2c1=O (stereo unspecified) was read as CAL PDZ FP-1 inactive, S100A4 MyoIIA inactive, CDK5 inh inactive, Statin myotox sup inactive, dFosB act inactive and CAL PDZ FP-2 78.3.
CCCCCCCCCCCCCCCC[n+]1ccc(/C=N/O)cc1 was read as CAL PDZ FP-1 inactive, S100A4 MyoIIA inactive, CDK5 inh inactive, dFosB act 37.5 and CAL PDZ FP-2 inactive.
